According to ChEMBL document CHEMBL2407017, “Pyrazolo[3,4-d]pyrimidine Prodrugs: Strategic Optimization of the Aqueous Solubility of Dual Src/Abl Inhibitors” (ACS Med Chem Lett, 2013):
≈ marks a conversion by molar mass, not a printed value. Calls of active or inactive are those of the source. The rule behind the calls is not given here.

Assays:
[1] = biological target: Proto-oncogene tyrosine-protein kinase Src (Mus musculus) (UniProt P05480); assay: Inhibition of c-SRC phosphorylation at Y416 in mouse 32D cells expressing BCR/ABL fusion protein p210 at 1 uM by Western blotting analysis; format: cell-based
Chain of Proto-oncogene tyrosine-protein kinase Src (Mus musculus) (P05480 2-535 limits assumed): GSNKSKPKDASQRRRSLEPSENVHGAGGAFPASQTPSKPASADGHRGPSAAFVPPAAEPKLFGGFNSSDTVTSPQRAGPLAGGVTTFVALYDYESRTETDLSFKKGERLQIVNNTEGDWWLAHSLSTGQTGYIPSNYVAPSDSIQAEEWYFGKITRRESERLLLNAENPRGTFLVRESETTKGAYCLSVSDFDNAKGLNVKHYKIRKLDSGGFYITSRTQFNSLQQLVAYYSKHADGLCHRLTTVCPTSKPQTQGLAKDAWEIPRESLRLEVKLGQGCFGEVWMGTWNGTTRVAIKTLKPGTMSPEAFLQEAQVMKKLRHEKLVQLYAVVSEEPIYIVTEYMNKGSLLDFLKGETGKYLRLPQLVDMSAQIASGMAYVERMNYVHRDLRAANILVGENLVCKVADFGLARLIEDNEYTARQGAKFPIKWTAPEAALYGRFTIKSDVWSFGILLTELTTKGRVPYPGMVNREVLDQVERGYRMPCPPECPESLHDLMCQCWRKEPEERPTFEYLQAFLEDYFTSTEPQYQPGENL
Summary of the method: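 32D cells treated with 1 μM compound. Phosphorylated (active) c-Src and c-Abl detected by Western blot with β-actin as loading control. Dasatinib used as reference dual inhibitor.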

cells [2] = conditions: Mus musculus, 32D, 48 h
[3] = Thermodynamic solubility of the compound in water at 1 mg after 24 hrs by UV/LC-MS analysis; format: physicochemical; conditions: read-out: Therm_solubility
Summary of the method: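 Aqueous solubility: compound concentration measured by UV/LC−MS after filtration through a 0.45 μm nylon filter. Mean of at least two experiments.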

cells [4] = conditions: Mus musculus, 32D, 48 h; remark: listed apart in the source
[5] = Apparent permeability of the compound after 5 hrs by PAMPA; format: ADME; conditions: for Papp at 5 h: PAMPA
[6] = Metabolic stability in human liver microsomes assessed as compound remaining at 50 uM after 60 mins by UV/LC/MS analysis; format: ADME, Microsome; conditions: read-out: Stability
Summary of the method: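 Human pooled liver microsomes, incubated at 37 °C for 1 h to simulate phase I metabolism. Parent drug and metabolites are then quantified by LC–MS. Stability is given as the percentage of unmodified drug remaining.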

[7] = Apparent permeability of the compound assessed as membrane retention after 5 hrs by PAMPA; format: ADME
Summary of the method: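 PAMPA passive permeability measured as Papp (10⁻⁶ cm s⁻¹). Membrane retention is the percentage of compound that fails to reach the acceptor compartment. Mean of at least two experiments.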

[8] = biological target: Proto-oncogene tyrosine-protein kinase Src (Homo sapiens) (UniProt P12931); assay: Inhibition of recombinant c-SRC (unknown origin) at 100 uM after 5 mins by scintillation counting analysis in presence of [gamma32P]ATP
Chain of Proto-oncogene tyrosine-protein kinase Src (Homo sapiens) (P12931 2-536 limits assumed): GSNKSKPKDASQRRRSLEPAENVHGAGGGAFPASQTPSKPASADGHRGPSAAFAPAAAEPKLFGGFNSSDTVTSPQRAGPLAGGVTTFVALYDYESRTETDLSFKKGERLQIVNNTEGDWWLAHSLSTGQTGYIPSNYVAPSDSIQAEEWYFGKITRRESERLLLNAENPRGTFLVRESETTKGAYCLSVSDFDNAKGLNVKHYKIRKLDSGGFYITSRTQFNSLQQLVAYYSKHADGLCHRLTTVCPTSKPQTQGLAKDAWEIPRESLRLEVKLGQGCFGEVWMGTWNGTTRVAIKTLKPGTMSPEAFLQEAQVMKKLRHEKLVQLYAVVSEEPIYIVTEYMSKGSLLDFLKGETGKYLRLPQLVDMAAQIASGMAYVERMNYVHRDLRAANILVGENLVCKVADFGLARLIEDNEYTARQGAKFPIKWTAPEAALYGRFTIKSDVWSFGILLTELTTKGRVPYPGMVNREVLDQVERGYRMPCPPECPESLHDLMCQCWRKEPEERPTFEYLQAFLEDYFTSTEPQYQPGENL

[9] = Half life in human plasma at 1 mM by HPLC analysis; format: ADME, cell-free
Summary of the method: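 Incubated at 37 °C in pooled human plasma. Loss of substrate and formation of parent drug followed by HPLC. Mean of at least two experiments.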

[10] = Half life in methanol at 500 uM by HPLC analysis; format: physicochemical
Summary of the method: (§1)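 Compounds dissolved at 500 μM in methanol, water, or PBS (12.5 μM, pH 7.4). Mean of at least two experiments.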

[11] = Half life in phosphate buffer at 500 uM at pH 7.4 by HPLC analysis; format: physicochemical; summary of the method: as §1
[12] = biological target: Tyrosine-protein kinase ABL1 (Homo sapiens) (UniProt P00519); assay: Inhibition of recombinant wild type c-ABL (unknown origin) at 100 uM after 5 mins by scintillation counting analysis in presence of [gamma32P]ATP
Chain of Tyrosine-protein kinase ABL1 (Homo sapiens) (P00519 whole entry): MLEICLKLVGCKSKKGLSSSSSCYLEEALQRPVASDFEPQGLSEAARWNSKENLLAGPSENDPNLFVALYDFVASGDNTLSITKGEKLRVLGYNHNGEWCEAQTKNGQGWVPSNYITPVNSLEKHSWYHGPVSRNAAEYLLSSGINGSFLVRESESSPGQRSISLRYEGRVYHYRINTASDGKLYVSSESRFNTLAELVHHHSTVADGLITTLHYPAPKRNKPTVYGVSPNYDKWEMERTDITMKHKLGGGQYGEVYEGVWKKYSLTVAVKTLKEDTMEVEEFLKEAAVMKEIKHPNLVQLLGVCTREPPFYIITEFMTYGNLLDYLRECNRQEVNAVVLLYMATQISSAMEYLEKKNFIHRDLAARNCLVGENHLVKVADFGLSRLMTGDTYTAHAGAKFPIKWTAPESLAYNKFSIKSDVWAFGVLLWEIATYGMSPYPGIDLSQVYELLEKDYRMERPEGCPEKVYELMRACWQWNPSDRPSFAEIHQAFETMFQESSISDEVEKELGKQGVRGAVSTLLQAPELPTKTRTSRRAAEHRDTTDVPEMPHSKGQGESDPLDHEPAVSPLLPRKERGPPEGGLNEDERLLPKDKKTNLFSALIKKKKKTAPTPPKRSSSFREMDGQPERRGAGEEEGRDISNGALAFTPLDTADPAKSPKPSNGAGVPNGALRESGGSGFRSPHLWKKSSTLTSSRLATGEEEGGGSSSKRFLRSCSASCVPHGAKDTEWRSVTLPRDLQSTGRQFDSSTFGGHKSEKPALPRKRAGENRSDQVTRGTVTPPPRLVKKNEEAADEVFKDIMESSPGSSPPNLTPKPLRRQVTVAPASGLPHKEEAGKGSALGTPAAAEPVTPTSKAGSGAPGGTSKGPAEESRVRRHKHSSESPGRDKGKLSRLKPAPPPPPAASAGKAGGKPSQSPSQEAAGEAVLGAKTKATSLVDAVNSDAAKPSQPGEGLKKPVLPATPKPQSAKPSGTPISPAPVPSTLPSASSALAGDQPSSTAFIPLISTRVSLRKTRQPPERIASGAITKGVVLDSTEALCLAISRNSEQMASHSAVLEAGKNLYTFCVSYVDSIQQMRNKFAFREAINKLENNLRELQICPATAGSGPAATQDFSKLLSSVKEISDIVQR

[13] = Half life in water at 500 uM by HPLC analysis; format: physicochemical; summary of the method: as §1

| Inhibition of c-SRC Y416 phosphorylation (qualitative) [1] | IC50 (cells [2]) [µM] | solubility thermodynamic at 24 h [3] [µg/mL] | IC50 (cells [4]) [µM] | Papp at 5 h [5] [×10⁻⁶ cm/s] | remaining at 1 h, 50 µM [6] [%] | R% [7] [%] | inhibition [8] | half-life at 1000 µM [9] [h] | half-life at 500 µM [10] [h] | half-life at 500 µM [11] [h] | inhibition [12] | half-life at 500 µM [13] [h] | Papp ([5]; pampa, 5 h) [×10⁻⁶ cm/s] | Compound |
| --- | --- | --- | --- | --- | --- | --- | --- | --- | --- | --- | --- | --- | --- | --- |
| Active | 6.2 | 0.01 (≈ 0.022 µM) | 5.8 | 0.01 | 95.1 | 80.4 |  |  |  |  |  |  |  | CSc1nc(Nc2cccc(Br)c2)c2cnn(CC(C)c3ccccc3)c2n1 (stereo not given) |
| Active | 3.5 | 0.05 (≈ 0.128 µM) | 6.7 | 5.99 | 91.5 | 44.9 |  |  |  |  |  |  |  | CCCCNc1nc(SCC)nc2c1cnn2CC(Cl)c1ccccc1 (stereo not given) |
| Active | 1.2 |  | 2.4 |  |  |  | inactive | 0.467 | 2.08 | 1.05 | inactive | 0.5 |  | CCCCN(C(=O)OCCN1CCN(C)CC1)c1nc(SCC)nc2c1cnn2CC(Cl)c1ccccc1 (stereo not given) |
| Active | 2.8 |  | 2.6 |  | 99.9 | 67.3 | inactive | 3.22 | > 48 | > 48 | inactive | > 48 | 2.11 | CSc1nc(N(C(=O)OCCN2CCN(C)CC2)c2cccc(Br)c2)c2cnn(CC(C)c3ccccc3)c2n1 (stereo not given) |
